{"source": "ChEMBL document CHEMBL4308887", "about": "“Synthesis and biological evaluation of clovamide analogues with catechol functionality as potent Parkinson's disease agents in vitro and in vivo” (Bioorg Med Chem Lett, 2019)", "key": {"SH-SY5Y [1]": {"tested_on": "SH-SY5Y", "assay": "Neuroprotection against H2O2-induced toxicity in human SH-SY5Y cells assessed as LDH release at 1 uM preincubated for 6 hrs followed by H2O2 addition and measured after 24 hrs (reference value: 339.93 +/- 3.66 U/L)", "format": "functional"}, "SH-SY5Y [2]": {"tested_on": "SH-SY5Y", "assay": "Cytotoxicity against non-stimulated human SH-SY5Y cells assessed as effect on LDH release measured after 6 hrs", "format": "cell-based"}, "SH-SY5Y [3]": {"tested_on": "SH-SY5Y", "assay": "Protection against H2O2-induced morphological changes in human SH-SY5Y cells at 1 to 10 uM preincubated for 6 hrs followed by H2O2 addition and measured after 24 hrs by inverted microscopic analysis", "format": "functional, cell-based", "outline": "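Cell morphology under inverted microscope after pretreatment and 600 μM H₂O₂; DMSO below 0.1%.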"}, "SH-SY5Y [4]": {"tested_on": "SH-SY5Y", "assay": "Protection against H2O2-induced oxidative stress in human SH-SY5Y cells assessed as reduction in reactive oxygen species level preincubated for 6 hrs followed by H2O2 addition and measured after 24 hrs by DHE dye based flow cytometry", "format": "functional, cell-based"}, "SH-SY5Y [5]": {"tested_on": "SH-SY5Y", "assay": "Protection against H2O2-induced mitochondrial dysfunction in human SH-SY5Y cells assessed as mitochondrial membrane potential at 1 uM preincubated for 6 hrs followed by H2O2 addition and measured after 24 hrs by Rh123 staining based flow cytometry (reference value: 26.31 +/- 3.32%)", "format": "functional", "outline": "(§1)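 ΔΨm examined by inverted fluorescence microscopy and flow cytometry after pretreatment (1, 10 μM) and 600 μM H₂O₂. Reported as % of control. Mean ± S.E.M., three independent experiments.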"}, "SH-SY5Y [6]": {"tested_on": "SH-SY5Y", "assay": "Protection against H2O2-induced mitochondrial dysfunction in human SH-SY5Y cells assessed as mitochondrial membrane potential at 10 uM preincubated for 6 hrs followed by H2O2 addition and measured after 24 hrs by Rh123 staining based flow cytometry (reference value: 26.31 +/- 3.32%)", "format": "functional", "outline": "as §1"}, "SH-SY5Y [7]": {"tested_on": "SH-SY5Y", "assay": "Induction of mitochondrial dysfunction in non-stimulated human SH-SY5Y cells assessed as mitochondrial membrane potential at 10 uM measured after 6 hrs by Rh123 staining based flow cytometry (reference value: 97.6 %)", "format": "cell-based"}, "SH-SY5Y [8]": {"tested_on": "SH-SY5Y", "assay": "Protection against H2O2-induced oxidative stress in human SH-SY5Y cells assessed as increase in SOD activity preincubated for 6 hrs followed by H2O2 addition and measured after 24 hrs by xanthine oxidase method", "format": "functional, cell-based", "outline": "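Cellular SOD activity (units) and MDA content (μmol/g) measured in SH-SY5Y after pretreatment (1, 10 μM) and 600 μM H₂O₂. Mean ± S.E.M. of three independent experiments.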"}, "SH-SY5Y [9]": {"tested_on": "SH-SY5Y", "assay": "Protection against H2O2-induced apoptosis in human SH-SY5Y cells assessed as early apoptotic cells at 1 uM preincubated for 6 hrs followed by H2O2 addition and measured after 24 hrs by Annexin V-FITC/propidium iodide staining based flow cytometry (reference value: 6.6%)", "format": "functional"}, "SH-SY5Y [10]": {"tested_on": "SH-SY5Y", "assay": "Protection against H2O2-induced apoptosis in human SH-SY5Y cells assessed as late apoptotic cells at 1 uM preincubated for 6 hrs followed by H2O2 addition and measured after 24 hrs by Annexin V-FITC/propidium iodide staining based flow cytometry (reference value: 3.5%)", "format": "functional"}, "SH-SY5Y [11]": {"tested_on": "SH-SY5Y", "assay": "Protection against H2O2-induced apoptosis in human SH-SY5Y cells assessed as decrease in ratio of Bax/Bcl2 expression preincubated for 6 hrs followed by H2O2 addition and measured after 24 hrs by Western blot analysis", "format": "functional, cell-based", "outline": "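Western blot of Bax, Bcl-2 and cleaved caspase-3 in SH-SY5Y after pretreatment (1, 10 μM) and 600 μM H₂O₂. β-actin internal standard; Bax/Bcl-2 ratio from densitometry. Mean ± S.E.M., three independent experiments.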"}, "Mus musculus [12]": {"tested_on": "Mus musculus", "assay": "Anti-parkinson's activity in MPTP-induced C57Bl/6 mouse model of Parkinson's disease assessed as increase in tyrosine hydroxylase expression in substantia nigra at 10 to 20 mg/kg, ig pretreated for 10 days followed by MPTP challenge measured 10 days post MPTP addition by DAB staining based immunohistochemistry method", "format": "functional, organism-based", "outline": "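Tissue taken 10 days after MPTP injection from mice dosed orally with 1 (10 or 20 mg/kg). TH in SNpc and striatum by western blot, and by DAB immunostaining. Three of the mice per group analysed. Mean ± S.D., n = 6 mice/group.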"}, "Mus musculus [13]": {"tested_on": "Mus musculus", "assay": "Anti-parkinson's activity in MPTP-induced C57Bl/6 mouse model of Parkinson's disease assessed as decrease in ratio of Bax/Bcl2 expression in substantia nigra at 10 to 20 mg/kg, ig pretreated for 10 days followed by MPTP challenge measured 10 days post MPTP addition by Western blot analysis", "format": "functional, organism-based", "outline": "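Substantia nigra from MPTP mice. Bax, Bcl-2 and cleaved caspase-3 measured by western blot, with Bcl-2/Bax ratio by densitometry. Mean ± S.D., n = 6 mice/group.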"}, "Mus musculus [14]": {"tested_on": "Mus musculus", "assay": "Anti-parkinson's activity in MPTP-induced C57Bl/6 mouse model of Parkinson's disease assessed as increase in SOD activity in striatum administered intragastrically pretreated for 10 days followed by MPTP challenge measured 10 days post MPTP addition by xanthine oxidase method", "format": "functional, organism-based", "outline": "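Striatum and SNpc from MPTP-treated mice dosed orally with 1 at 10 or 20 mg/kg. MDA level and SOD activity measured. Mean ± S.D., n = 6 mice/group.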"}, "[15]": {"assay": "AUC (0 to infinity) in Sprague-Dawley rat at 25 mg/kg, po by LC-MS/MS analysis", "format": "ADME, organism-based", "parameters": "dose 25 mg/kg, time infinity, route oral", "conditions": "in vivo", "outline": "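Male Sprague–Dawley rats (n = 3) got a single oral dose of 25 mg/kg in 0.5% methylcellulose with 1% Tween 80. AUC0-∞ came from the plasma concentration–time profile, reported as mean ± SD.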"}, "[16]": {"assay": "MRT in Sprague-Dawley rat at 25 mg/kg, po by LC-MS/MS analysis", "format": "ADME, organism-based", "conditions": "in vivo", "outline": "(§2)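 Male Sprague–Dawley rats dosed with 1 at 5 mg/kg i.v. (vehicle 5% DMSO, 2% F68, 93% saline) or 25 mg/kg p.o. (0.5% methylcellulose with 1% Tween 80). Orbital blood sampled at 0.083–24 h, 12 time points. Plasma PK parameters derived. Mean ± SD, n = 3.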"}, "[17]": {"assay": "Half life in Sprague-Dawley rat at 5 mg/kg, iv by LC-MS/MS analysis", "format": "ADME, organism-based", "conditions": "in vivo", "outline": "as §2"}, "[18]": {"assay": "Activation of PI3K/Akt/mTOR signaling in human SH-SY5Y cells assessed as up regulation of H2O2-induced HO-1 expression at 10 uM preincubated for 6 hrs followed by H2O2 addition and after 24 hrs in presence of JNK inhibitor SP600125 by Western blot analysis", "format": "cell-based", "outline": "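SH-SY5Y cells preincubated 1 h with one inhibitor: SB203580 10 μM, LY294002 5 μM, U0126 10 μM, SP600125 5 μM or rapamycin 100 nM. Then 1 (10 μM) for 6 h, then 600 μM H₂O₂. HO-1 measured by western blot and densitometry. Mean ± S.E.M., three independent experiments.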"}, "SH-SY5Y [19]": {"tested_on": "SH-SY5Y", "assay": "Neuroprotection against H2O2-induced cell death in human SH-SY5Y cells assessed as cell viability at 10 uM preincubated for 6 hrs followed by H2O2 addition and measured after 24 hrs in presence of PI3K/Akt/mTOR inhibitor LY294002 by MTT assay relative to control", "format": "functional", "conditions": "read-out: Activity", "outline": "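SH-SY5Y cells preincubated 1 h with LY294002 (5 μM) or rapamycin (100 nM). Then 1 (10 μM) for 6 h, then 600 μM H₂O₂. Viability by MTT. Mean ± S.E.M., three independent experiments.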"}}, "note": "The source made the active and inactive calls. The calls are words filed in the database; no cut-off is given here.", "data": [{"smiles": "COC(=O)[C@H](Cc1ccccc1)NC(=O)/C=C/c1ccc(O)c(O)c1", "note": "[N-CAFFEOYL-PHENYLALANINE METHYL ESTER]", "values": [{"measurement": "Activity", "setting": "SH-SY5Y [1]", "value": 269.12, "unit": "U/L"}, {"measurement": "Activity", "setting": "SH-SY5Y [2]", "value": "Non-Toxic"}, {"measurement": "Activity", "setting": "SH-SY5Y [3]", "value": "Active"}, {"measurement": "Activity", "setting": "SH-SY5Y [4]", "value": "Dose-dependent effect"}, {"measurement": "Activity", "setting": "SH-SY5Y [5]", "value": 79.4, "unit": "%"}, {"measurement": "Activity", "setting": "SH-SY5Y [6]", "value": 98.3, "unit": "%"}, {"measurement": "Activity", "setting": "SH-SY5Y [7]", "value": 98.1, "unit": "%"}, {"measurement": "Activity", "setting": "SH-SY5Y [8]", "value": "Dose-dependent effect"}, {"measurement": "Activity", "setting": "SH-SY5Y [9]", "value": 6.3, "unit": "%"}, {"measurement": "Activity", "setting": "SH-SY5Y [10]", "value": 3.9, "unit": "%"}, {"measurement": "Activity", "setting": "SH-SY5Y [11]", "value": "Dose-dependent effect"}, {"measurement": "Activity", "setting": "Mus musculus [12]", "value": "Active"}, {"measurement": "Activity", "setting": "Mus musculus [13]", "value": "Active"}, {"measurement": "Activity", "setting": "Mus musculus [14]", "value": "Dose-dependent effect"}, {"measurement": "AUC", "setting": "[15]", "value": 2495.56, "unit": "ng·h/mL"}, {"measurement": "MRT", "setting": "[16]", "value": 3.06, "unit": "h"}, {"measurement": "half-life", "setting": "[17]", "value": 0.85, "unit": "h"}, {"measurement": "Activity", "setting": "[18]", "value": "Active"}, {"measurement": "viability at 10 µM", "setting": "SH-SY5Y [19]", "value": 60.5, "unit": "%"}]}]}
